{"source": "paper PMC4636097", "about": "(Drug Design, Development and Therapy, 2015)", "key": {"[1]": {"system": "pooled HLMs (human liver microsomes)", "assay": "Kinetics of OMT metabolism", "format": "in vitro ADME", "settings": "pooled HLM, formation of MT, biphasic metabolism equation"}, "[2]": {"system": "pooled HIMs (human intestinal microsomes)", "assay": "Kinetics of OMT metabolism", "format": "in vitro ADME", "settings": "pooled HIM, formation of MT, biphasic metabolism equation"}, "[3]": {"target": "cDNA-expressed human CYP3A4 (Homo sapiens, UniProt P08684)", "sequence (P08684 whole entry)": "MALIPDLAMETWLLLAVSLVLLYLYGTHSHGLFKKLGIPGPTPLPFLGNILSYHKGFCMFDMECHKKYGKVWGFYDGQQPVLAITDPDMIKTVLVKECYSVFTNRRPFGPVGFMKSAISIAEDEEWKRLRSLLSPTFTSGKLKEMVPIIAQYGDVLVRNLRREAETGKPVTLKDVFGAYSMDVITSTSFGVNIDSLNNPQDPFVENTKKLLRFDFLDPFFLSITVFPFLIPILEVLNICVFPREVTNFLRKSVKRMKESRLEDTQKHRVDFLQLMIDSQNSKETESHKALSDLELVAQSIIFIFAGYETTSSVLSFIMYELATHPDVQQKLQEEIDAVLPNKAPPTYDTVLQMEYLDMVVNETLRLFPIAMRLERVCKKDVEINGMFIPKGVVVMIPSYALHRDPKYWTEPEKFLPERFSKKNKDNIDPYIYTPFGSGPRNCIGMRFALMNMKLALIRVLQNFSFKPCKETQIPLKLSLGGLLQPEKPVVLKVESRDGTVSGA", "assay": "Metabolism of OMT in recombinant human CYP enzymes: CYP3A4", "format": "in vitro ADME", "settings": "OMT 50 μM, 0.08 mg/mL enzyme, NADPH-regenerating system, 37°C, 1.5 hours"}, "[4]": {"system": "other cDNA-expressed CYP enzymes (CYP1A1, CYP1A2, CYP1B1, CYP2A6, CYP2B6, CYP2C8, CYP2C19, CYP2D6, CYP2E1, CYP3A5)", "assay": "Metabolism of OMT in recombinant human CYP enzymes: other isoforms", "format": "in vitro ADME", "settings": "OMT 50 μM, 0.08 mg/mL enzyme, NADPH-regenerating system, 37°C, 1.5 hours"}, "HLMs [5]": {"system": "HLMs", "assay": "Effects of different oxygen contents on the metabolism of OMT in HLMs", "format": "in vitro ADME, human", "settings": "OMT 50 μM, enzyme inactivated in boiled water for 2 h, ventilation for 30 s"}, "HLMs [6]": {"system": "HLMs", "assay": "Identification of OMT metabolite in HLMs", "format": "in vitro ADME, human", "settings": "HLMs and NADPH, 37°C, 1.5 hours; metabolite identified as MT", "outline": "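Test compound at 50, 100 or 200 μM with pooled human liver microsomes (0.1 mg/mL) in 50 mM KPI pH 7.4 and a glucose-6-phosphate/MgCl2/G6P dehydrogenase system, started with NADP. Controls lacked NADP. Run at 37°C for 1.5 h with shaking, then CH2Cl2 extraction. UPLC and Q-TOF MS (positive ESI); metabolite assigned by chromatographic behaviour and MS fragmentation. Triplicate.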"}, "[7]": {"settings": "oral administration; cited from earlier work"}}, "data": [{"compound": "O=C1CCC[C@@H]2[C@H]3CCC[N+]4([O-])CCC[C@@H](CN12)[C@@H]34", "note": "(stereo partly shown) [OMT, Oxymatrine]", "values": [{"measurement": "Vmax", "setting": "[1]", "result": "1.49 ± 0.24", "unit": "nmol/min/mg"}, {"measurement": "Vmax", "setting": "[2]", "result": "0.46 ± 0.05", "unit": "nmol/min/mg"}, {"measurement": "formation of MT by CYP3A4", "setting": "[3]", "result": "contributed greatly to the formation of MT"}, {"measurement": "formation of MT by other cDNA-expressed CYP enzymes", "setting": "[4]", "result": "only a small amount of MT could be detected"}, {"measurement": "metabolites in the inactivated enzyme test", "setting": "HLMs [5]", "result": "no metabolites were observed"}, {"measurement": "metabolites found in HLMs", "setting": "HLMs [6]", "result": "only one metabolite was found in HLMs"}, {"measurement": "oral absolute bioavailability", "setting": "[7]", "result": 6.79, "unit": "%"}]}]}
